Here are results for 4 compounds from publication PMC9614283 (Journal of medicinal chemistry, 2017).

One assay concerns the target human recombinant PDE5A1 (Homo sapiens, UniProt O76074). The assay can be described thus: PDE5 fluorescent. The class given is biochemical. The method, boiled down: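 Reactions ran 60 min at room temperature with 0.1-0.45 ng PDE5, 100 nM FAM-cGMP or FAM-cAMP substrate and test compound. Binding agent was then added for 60 min at room temperature, and fluorescence was read at ex 485/em 528 nm and converted to polarisation. Each concentration was run in duplicate. Activity was normalised between no compound (100%) and no enzyme and no compound (0%). IC50 came from sigmoidal non-linear regression; values are average ± S.E.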

The target in assay [1] is T1, PDE6C (Homo sapiens, UniProt P51160). Particulars: read-out: PDE6C IC50; recombinant human enzyme; cited from earlier work.
T1 sequence (P51160 whole entry): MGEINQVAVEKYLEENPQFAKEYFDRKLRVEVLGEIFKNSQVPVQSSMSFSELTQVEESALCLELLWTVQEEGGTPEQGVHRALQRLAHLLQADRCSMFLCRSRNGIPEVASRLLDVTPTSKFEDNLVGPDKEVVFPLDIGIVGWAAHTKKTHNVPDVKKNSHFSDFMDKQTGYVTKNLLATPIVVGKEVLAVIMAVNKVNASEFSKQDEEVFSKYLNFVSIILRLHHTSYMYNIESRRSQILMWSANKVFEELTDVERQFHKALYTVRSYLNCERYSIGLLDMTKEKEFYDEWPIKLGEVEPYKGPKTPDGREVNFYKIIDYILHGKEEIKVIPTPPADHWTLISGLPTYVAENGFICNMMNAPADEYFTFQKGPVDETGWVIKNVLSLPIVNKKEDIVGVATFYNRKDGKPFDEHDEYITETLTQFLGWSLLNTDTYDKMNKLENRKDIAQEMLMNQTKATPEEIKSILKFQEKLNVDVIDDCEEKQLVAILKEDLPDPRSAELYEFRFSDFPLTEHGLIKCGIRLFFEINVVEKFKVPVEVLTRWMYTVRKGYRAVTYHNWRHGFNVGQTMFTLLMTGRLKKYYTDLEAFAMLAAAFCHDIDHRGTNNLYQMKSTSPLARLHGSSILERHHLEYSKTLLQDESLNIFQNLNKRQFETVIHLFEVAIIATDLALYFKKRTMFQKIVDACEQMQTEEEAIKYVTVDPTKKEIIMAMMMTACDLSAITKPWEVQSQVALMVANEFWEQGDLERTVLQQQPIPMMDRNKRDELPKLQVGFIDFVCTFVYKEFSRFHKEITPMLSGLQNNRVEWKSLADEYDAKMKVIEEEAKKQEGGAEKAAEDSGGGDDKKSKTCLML
In assay [2] the test system is cGMP levels in the hippocampus of mice. Particulars: dosed at 3 mg/kg; cited from earlier work.
For the next assay, the system named is AD mouse models. Particulars: pharmacological treatment of two different AD mouse models; cited from earlier work.
Assay [3] has as its system cGMP levels in the hippocampus of mice. The assay can be described thus: Hippocampal cGMP levels after foot shock. The format is in vivo. Particulars: WT mice, 3 mg/kg ip, 180 s after foot shock; not significant (p = 0.097). The method, boiled down: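 Male and female C57Bl6 mice, 2-3 months old (20-25 g), received 3 mg/kg i.p. in 2% DMSO & 2% Tween, or vehicle alone. Foot shock was given 30 min later. Mice were killed by cervical dislocation and decapitation 10 s, 1 min or 3 min after shock. Hippocampi were snap-frozen. cGMP was measured by enzyme immunoassay in duplicate and normalised to BCA protein. n=3 per group; t-test/2-way ANOVA.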

Assay [4] concerns hippocampal long-term potentiation (LTP). Kind of assay: Hippocampal slice LTP electrophysiology, acute bath perfusion. Particulars: 50 nM bath perfusion. The format is cell-based, mice.
Assay [5] has as its target T1, PDE6C. The assay can be described thus: PDE6 fluorescent. Particulars: PDE6C vs PDE5A1. The class given is biochemical.

Molecules are shown by their SMILES.

In general, IC50 refers to the concentration at which inhibition is half-maximal. Take `COc1ccc(CNc2c3c(nc4ccccc24)CCN(C(C)=O)C3)cc1Cl` [17a, 1-(10-((3-Chloro-4-methoxybenzyl)amino)-3,4-dihydrobenzo[b][1,6]naphthyridin-2(1H)-yl)ethan-1-one]: the IC50 on human recombinant PDE5A1 turned out to be 110 ± 3.3 nM.

As to `COc1ccc(CNc2c(CO)cnc3c(C4CC4)cc(C#N)cc23)cc1Cl` [compound 1], the IC50 on PDE6C [1] was 339 nM. The “cGMP in the hippocampus of mice” value in assay [2] is on record as “elevation”. Besides, in the assay on AD mouse models, the learning and memory entry was “rescues learning and memory”.

`COc1ccc(CNc2c3c(nc4ccc(C#N)cc24)CCN(C(C)=O)C3)cc1Cl` [compound 6c, 2-Acetyl-10-[(3-chloro-4-methoxybenzyl)amino]-1,2,3,4-tetrahydrobenzo[b][1,6]naphthyridine-8-carbonitrile]: the “increase of hippocampal cGMP levels” value in assay [3] is listed as “slight increase”. In addition, the “effect on LTP in WT slices” value in assay [4] was “did not have any effect”.

For the compound `CCN1Cc2nc3ccc(C#N)cc3c(NCc3ccc(OC)c(Cl)c3)c2C1=O` [compound 24a, 9-((3-Chloro-4-methoxybenzyl)amino)-2-ethyl-1-oxo-2,3-dihydro-1H-pyrrolo[3,4-b]quinoline-7-carbonitrile], on PDE6C [5], the “selectivity for PDE5 versus PDE6” value is given as ~ 100 fold.
